Laboratory results as given in ChEMBL document CHEMBL4725436, “Gibberellin JRA-003: A Selective Inhibitor of Nuclear Translocation of IKKα” (ACS Med Chem Lett, 2020).
Activity calls are given as the source filed them. The rule behind the calls is not given here.

Legend:
RCK8 = assay: Cytotoxicity against human RC-K8 cells assessed as reduction in cell viability measured after 24 hrs by CellTiter-Glo luminescent assay; assay type: functional, cell-based; settings: RCK8, 24 h
In short: (§1)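 High-throughput viability screen of test agents across a panel of 22 cancerous and noncancerous human cell lines. Viability was read by CellTiter-Glo luminescence.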

CA46 = assay: Cytotoxicity against human CA46 cells assessed as reduction in cell viability measured after 24 hrs by CellTiter-Glo luminescent assay; assay type: functional, cell-based; settings: CA46, 24 h; in short: as §1
[1] = Selectivity index, ratio of IC50 for human Hs578Bst cells to EC50 for human HCC1599 cells measured after 24 hrs by CellTiter-Glo luminescent assay; assay type: toxicity; settings: Hs578Bst cells (IC50) versus HCC1599 cells (EC50); in short: as §1
HEK-293T [2] = assay: Inhibition of IKKalpha/IKKbeta in human HEK293T cells transfected with firefly luciferase gene assessed as inhibition of NF-kappaB signalling at 10 uM by luciferase reporter gene assay; assay type: cell-based
[3] = Selectivity index, ratio of IC50 for human Hs888lu cells to EC50 for human HS578T cells measured after 24 hrs by CellTiter-Glo luminescent assay; in short: as §1
[4] = Selectivity index, ratio of IC50 for human Hs888Lu cells to EC50 for human RC-K8 cells measured after 24 hrs by CellTiter-Glo luminescent assay; assay type: toxicity; settings: Hs888Lu cells (IC50) versus RC-K8 cells (EC50); in short: as §1
[5] = Cytotoxicity against human Hs895T cells assessed as reduction in cell viability measured after 24 hrs by CellTiter-Glo luminescent assay; assay type: functional, cell-based; in short: as §1
[6] = Selectivity index, ratio of IC50 for human Hs578Bst cells to EC50 for human CA46 cells measured after 24 hrs by CellTiter-Glo luminescent assay; assay type: toxicity; settings: Hs578Bst cells (IC50) versus CA46 cells (EC50); in short: as §1
[7] = Selectivity index, ratio of IC50 for human Hs895SK cells to EC50 for human HCC1599 cells measured after 24 hrs by CellTiter-Glo luminescent assay; assay type: toxicity; settings: Hs895SK cells (IC50) versus HCC1599 cells (EC50); in short: as §1
[8] = Cytotoxicity against human Hs578Bst cells assessed as reduction in cell viability measured after 24 hrs by CellTiter-Glo luminescent assay; assay type: cell-based; in short: as §1
[9] = Selectivity index, ratio of IC50 for human Hs578Bst cells to EC50 for human SU-DHL-4 cells measured after 24 hrs by CellTiter-Glo luminescent assay; assay type: toxicity; settings: Hs578Bst cells (IC50) versus SU-DHL-4 cells (EC50); in short: as §1
[10] = biological target: T1, Inhibitor of nuclear factor kappa-B kinase subunit alpha (Homo sapiens) (UniProt O15111); assay: Inhibition of IKKalpha in human HeLa cells assessed as reduction in IL-1 beta-stimulated IKK alpha nuclear translocation at 10 uM pretreated with compound for 4 hrs followed by stimulation with IL-1 beta for 1 hr by immunohistochemical staining/confocal microscopy; assay type: cell-based
T1 sequence (whole entry): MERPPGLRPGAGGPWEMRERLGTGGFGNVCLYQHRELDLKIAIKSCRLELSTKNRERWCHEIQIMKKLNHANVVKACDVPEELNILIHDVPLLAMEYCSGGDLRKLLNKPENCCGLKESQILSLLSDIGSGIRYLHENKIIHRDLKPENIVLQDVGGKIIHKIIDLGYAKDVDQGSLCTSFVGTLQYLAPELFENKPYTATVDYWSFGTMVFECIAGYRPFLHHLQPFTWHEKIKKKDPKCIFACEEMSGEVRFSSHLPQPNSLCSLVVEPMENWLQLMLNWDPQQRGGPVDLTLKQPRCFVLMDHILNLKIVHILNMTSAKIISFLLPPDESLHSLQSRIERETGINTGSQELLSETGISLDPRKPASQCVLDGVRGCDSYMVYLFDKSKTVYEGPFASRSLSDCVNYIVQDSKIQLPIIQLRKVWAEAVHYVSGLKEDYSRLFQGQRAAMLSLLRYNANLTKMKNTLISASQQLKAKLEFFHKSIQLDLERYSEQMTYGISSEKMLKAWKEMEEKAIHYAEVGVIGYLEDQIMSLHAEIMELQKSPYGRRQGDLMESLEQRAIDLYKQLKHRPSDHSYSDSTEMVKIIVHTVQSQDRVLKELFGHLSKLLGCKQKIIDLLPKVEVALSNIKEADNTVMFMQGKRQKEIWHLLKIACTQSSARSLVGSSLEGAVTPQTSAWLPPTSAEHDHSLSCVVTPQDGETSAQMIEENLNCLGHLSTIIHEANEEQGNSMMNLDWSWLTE
In short: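 HeLa cells were pretreated with DMSO or test agent for 4 h, then stimulated with IL-1β (or vehicle) for 1 h. NF-κB pathway members were immunostained with AF488-tagged antibodies, nuclei were counterstained with DAPI, and compartmental localization was imaged by confocal microscopy.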

Hs-578T = assay: Cytotoxicity against human Hs-578T cells assessed as reduction in cell viability measured after 24 hrs by CellTiter-Glo luminescent assay; assay type: functional, cell-based; in short: as §1
[11] = biological target: T1, Inhibitor of nuclear factor kappa-B kinase subunit alpha (Homo sapiens); assay: Inhibition of JRA-031 binding to IKKalpha in TNF-alpha-stimulated human HEK293T cells at 1 uM pretreated with compound for 1 hr followed by labeling with JRA-031 for 1 hr followed by stimulation with TNF-alpha for 1 hr by pull down based mass spectrometry; assay type: cell-based; settings: HEK-293T
HEK-293T [12] = assay: Cytotoxicity against human HEK293T cells assessed as reduction in cell viability measured after 24 hrs by CellTiter-Glo luminescent assay; assay type: cell-based; in short: as §1
[13] = Selectivity index, ratio of IC50 for human HS895SK cells to EC50 for human RC-K8 cells measured after 24 hrs by CellTiter-Glo luminescent assay; in short: as §1
PSN1 = assay: Cytotoxicity against human PSN1 cells assessed as reduction in cell viability measured after 24 hrs by CellTiter-Glo luminescent assay; assay type: functional, cell-based; settings: PSN1, 24 h; in short: as §1
[14] = Cytotoxicity against human Hs895SK cells assessed as reduction in cell viability measured after 24 hrs by CellTiter-Glo luminescent assay; assay type: cell-based; settings: Hs 895.Sk; in short: as §1
[15] = Selectivity index, ratio of IC50 for human Hs578Bst cells to EC50 for human RC-K8 cells measured after 24 hrs by CellTiter-Glo luminescent assay; assay type: toxicity; settings: Hs578Bst cells (IC50) versus RC-K8 cells (EC50); in short: as §1
[16] = biological target: T1, Inhibitor of nuclear factor kappa-B kinase subunit alpha (Homo sapiens); assay: Inhibition of IKK alpha nuclear translocation in human HEK-293T cells assessed as reduction in IKK alpha level in nucleus at 15 uM pretreated with compound for 1 hr followed by stimulation with IL-1 beta for 3 hrs by western blot analysis; assay type: subcellular
In short: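 HEK 293T cells were pretreated with vehicle or test agent, then stimulated with IL-1β (or vehicle). Cells were lysed and nuclei separated, and the cytosolic and nuclear fractions were each probed for IKKα and IKKβ by Western blotting.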

Compound: C=C1C[C@]23C[C@@]1(O)CC[C@H]2[C@@]12C=CC(=O)[C@@](C)(C(=O)O1)[C@H]2[C@@H]3C(=O)OC
- EC50 (RCK8): < 0.04 µM
- EC50 (CA46): < 0.04 µM
- selectivity ratio at 24 h [1]: 500
- inhibition (HEK-293T [2]): 100%
- Ratio IC50/EC50 [3]: > 500
- selectivity ratio at 24 h [4]: 500
- EC50 [5]: 9.2 µM
- selectivity ratio at 24 h [6]: 500
- selectivity ratio at 24 h [7]: 500
- IC50 [8]: > 10 µM
- selectivity ratio at 24 h [9]: 500
- inhibition [10]: Active
- EC50 (Hs-578T): < 0.04 µM
- inhibition [11]: Active
- IC50 (HEK-293T [12]): > 10 µM
- Ratio IC50/EC50 [13]: 500
- IC50 (PSN1): > 10 µM
- IC50 [14]: > 10 µM
- selectivity ratio at 24 h [15]: 500
- inhibition [16]: Active
